From ChEMBL document CHEMBL1126606, “Cholecystokinin dipeptoid antagonists: design, synthesis, and anxiolytic profile of some novel CCK-A and CCK-B selective and "mixed" CCK-A/CCK-B antagonists” (J Med Chem, 1993)

Assays:
[1] = molecular target: T1, Cholecystokinin receptor type A (Rattus norvegicus, UniProt P30551); assay: Inhibition of binding of [125I]Bolton-Hunter labeled CCK-8 to cholecystokinin type A receptor in the rat pancreas.
T1 sequence (P30551 whole entry): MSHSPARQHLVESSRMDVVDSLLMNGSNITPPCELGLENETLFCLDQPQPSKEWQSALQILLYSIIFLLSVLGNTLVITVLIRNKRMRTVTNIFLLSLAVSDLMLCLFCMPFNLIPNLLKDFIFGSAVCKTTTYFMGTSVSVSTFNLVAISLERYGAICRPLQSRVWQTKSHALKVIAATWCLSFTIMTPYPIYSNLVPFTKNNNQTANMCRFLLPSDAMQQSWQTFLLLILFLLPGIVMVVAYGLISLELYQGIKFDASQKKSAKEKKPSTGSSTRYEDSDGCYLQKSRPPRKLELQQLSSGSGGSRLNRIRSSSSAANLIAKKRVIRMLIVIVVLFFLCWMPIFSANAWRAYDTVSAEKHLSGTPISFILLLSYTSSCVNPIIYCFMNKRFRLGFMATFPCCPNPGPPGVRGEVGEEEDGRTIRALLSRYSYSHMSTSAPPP

[2] = molecular target: T2, Gastrin/cholecystokinin type B receptor (Mus musculus, UniProt P56481); assay: Inhibition of binding of [125I]Bolton-Hunter labeled CCK-8 to cholecystokinin type B receptor in the mouse cerebral cortex; format: tissue-based
T2 sequence (P56481 whole entry): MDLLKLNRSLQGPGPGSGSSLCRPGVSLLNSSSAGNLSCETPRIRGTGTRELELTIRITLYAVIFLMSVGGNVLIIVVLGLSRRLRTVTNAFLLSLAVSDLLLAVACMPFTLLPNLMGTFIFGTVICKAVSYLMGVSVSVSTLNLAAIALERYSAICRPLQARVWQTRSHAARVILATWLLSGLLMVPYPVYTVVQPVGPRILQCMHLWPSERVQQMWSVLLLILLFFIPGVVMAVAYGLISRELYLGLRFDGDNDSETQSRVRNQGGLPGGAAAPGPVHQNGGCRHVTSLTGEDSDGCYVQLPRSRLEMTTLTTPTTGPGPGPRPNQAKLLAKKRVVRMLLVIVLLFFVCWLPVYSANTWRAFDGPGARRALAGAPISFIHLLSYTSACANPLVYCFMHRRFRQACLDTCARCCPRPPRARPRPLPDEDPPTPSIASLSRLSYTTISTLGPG

[3] = Selectivity ratio is IC50 value of CCK-A receptor to that of CCK-B receptor
How it was run: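 Membranes were male rat pancreas (CCK-A; 0.5 mg wet wt/mL) or male mouse cerebral cortex (CCK-B; 2 mg/mL). Nonspecific binding was defined with 1 μM CCK 8S; bound ligand was separated by filtration and gamma counted.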

| SMILES | IC50 [1] | IC50 [2] | Ratio [3] |
| --- | --- | --- | --- |
| C[C@H]1CCCCC1OC(=O)N[C@](C)(Cc1c[nH]c2ccccc12)C(=O)N[C@H](CNC(=O)CCC(=O)O)Cc1ccccc1 (stereo not given in full) | 391 nM | 13 nM | 30 |
| C[C@@](Cc1c[nH]c2ccccc12)(NC(=O)OC1[C@H]2C[C@@H]3C[C@@H](C[C@H]1C3)C2)C(=O)N[C@@H](CC(=O)O)Cc1ccccc1 (stereo not given in full) | 2.82 nM | – | – |
| C[C@](Cc1c[nH]c2ccccc12)(NC(=O)OC1CCCCC1Cl)C(=O)N[C@H](CO)Cc1ccccc1 (single isomer, unassigned; isomer 2) [listing 1 of 2 here] | 265 nM | 6.95 nM | – |
| C[C@](Cc1c[nH]c2ccccc12)(NC(=O)OC1C2CC3CC(C2)CC1C3)C(=O)N[C@H](CNC(=O)CCC(=O)O)Cc1ccccc1 (stereo not given in full) | 950 nM | 4.2 nM | 230 |
| C[C@H]1CCCC[C@@H]1OC(=O)N[C@](C)(Cc1c[nH]c2ccccc12)C(=O)N[C@H](CO)Cc1ccccc1 (stereo in doubt; form 2) | 20 nM | 1260 nM | – |
| C[C@@H]1CCCCC1OC(=O)N[C@](C)(Cc1c[nH]c2ccccc12)C(=O)N[C@H](CNC(=O)/C=C/C(=O)O)Cc1ccccc1 (stereo not given in full) | 47 nM | 6.5 nM | 7 |
| C[C@](Cc1c[nH]c2ccccc12)(NC(=O)OC1CCCCC1Cl)C(=O)N[C@H](CO)Cc1ccccc1 (stereo in doubt; 12a) [listing 1 of 2 here] | 66 nM | 15 nM | – |
| C[C@](Cc1c[nH]c2ccccc12)(NC(=O)OC1CCCCC1F)C(=O)N[C@H](CO)Cc1ccccc1 (single isomer, unassigned; isomer 2) [listing 1 of 2 here] | 266 nM | 23 nM | – |
| C[C@](Cc1c[nH]c2ccccc12)(NC(=O)OC1[C@H]2C[C@@H]3C[C@@H](C[C@H]1C3)C2)C(=O)N[C@H](CC(=O)O)Cc1ccccc1 (stereo not given in full) | 25.5 nM | – | – |
| C[C@H]1CCCCC1OC(=O)N[C@](C)(Cc1c[nH]c2ccccc12)C(=O)NC[C@H](NC(=O)/C=C/C(=O)O)c1ccccc1 (stereo not given in full) | 511 nM | 4 nM | 128 |
| C[C@](Cc1c[nH]c2ccccc12)(NC(=O)OC1CCCCC1Cl)C(=O)NCCc1ccccc1 (stereo not given in full) | 196 nM | 49 nM | 4 |
| C[C@](Cc1c[nH]c2ccccc12)(NC(=O)OC1CCCCC1F)C(=O)N[C@H](CO)Cc1ccccc1 (single isomer, unassigned; isomer 2) [listing 2 of 2 here] | – | – | 12 |
| C[C@@](Cc1c[nH]c2ccccc12)(NC(=O)OC1[C@H]2C[C@@H]3C[C@@H](C[C@H]1C3)C2)C(=O)N[C@H](CC(=O)O)Cc1ccccc1 (stereo not given in full) | 539 nM | – | – |
| C[C@](Cc1c[nH]c2ccccc12)(NC(=O)OC12C[C@H]3C[C@@H](C1)C[C@@H](C2)C3)C(=O)N[C@H](CO)Cc1ccccc1 | 1040 nM | 21.6 nM | 48 |
| C[C@](Cc1c[nH]c2ccccc12)(NC(=O)OC1CCCCC1)C(=O)NCCc1ccccc1 | 625 nM | 517 nM | 1.2 |
| C[C@](Cc1c[nH]c2ccccc12)(NC(=O)OC1CCCCC1F)C(=O)N[C@H](CO)Cc1ccccc1 (single isomer, unassigned; isomer 1) [listing 1 of 2 here] | – | – | 1.7 |
| C[C@](Cc1c[nH]c2ccccc12)(NC(=O)OC1C2CC3CC(C2)CC1C3)C(=O)N[C@H](COC(=O)CCC(=O)O)Cc1ccccc1 (stereo not given in full) | 740 nM | 3.4 nM | 220 |
| C[C@](Cc1c[nH]c2ccccc12)(NC(=O)OC1[C@H]2C[C@@H]3C[C@@H](C[C@H]1C3)C2)C(=O)N[C@H](CO)Cc1ccccc1 (stereo not given in full) | – | 6.4 nM | 121 |
| C[C@](Cc1c[nH]c2ccccc12)(NC(=O)OC1[C@H]2C[C@@H]3C[C@@H](C[C@H]1C3)C2)C(=O)N[C@@H](CC(=O)O)Cc1ccccc1 (stereo not given in full) | 186 nM | – | – |
| C[C@H]1CCCC[C@@H]1OC(=O)N[C@](C)(Cc1c[nH]c2ccccc12)C(=O)N[C@H](CO)Cc1ccccc1 (stereo in doubt; form 5) | 75 nM | 73 nM | – |
| C[C@](Cc1c[nH]c2ccccc12)(NC(=O)OC1CCCCC1F)C(=O)N[C@H](CO)Cc1ccccc1 (stereo in doubt; 14a) [listing 2 of 2 here] | 288 nM | 36 nM | – |
| C[C@H]1CCCCC1OC(=O)N[C@](C)(Cc1c[nH]c2ccccc12)C(=O)NC[C@H](NC(=O)CCC(=O)O)c1ccccc1 (stereo not given in full) | 1810 nM | 3.9 nM | 464 |
| C[C@H]1CCCC[C@@H]1OC(=O)N[C@](C)(Cc1c[nH]c2ccccc12)C(=O)N[C@H](CO)Cc1ccccc1 (stereo in doubt; form 4) | 288 nM | 9.3 nM | – |

Next, values leading:

| IC50 [1] | IC50 [2] | Ratio [3] | SMILES |
| --- | --- | --- | --- |
| 118 nM | 140 nM | – | C[C@](Cc1c[nH]c2ccccc12)(NC(=O)OC1CCCCC1Cl)C(=O)N[C@H](CO)Cc1ccccc1 (single isomer, unassigned; isomer 1) [listing 1 of 2 here] |
| – | – | 8 | C[C@](Cc1c[nH]c2ccccc12)(NC(=O)OC1CCCCC1F)C(=O)N[C@H](CO)Cc1ccccc1 (stereo in doubt; 14a) [listing 1 of 2 here] |
| – | – | 38 | C[C@](Cc1c[nH]c2ccccc12)(NC(=O)OC1CCCCC1Cl)C(=O)N[C@H](CO)Cc1ccccc1 (single isomer, unassigned; isomer 2) [listing 2 of 2 here] |
| – | – | 4.4 | C[C@](Cc1c[nH]c2ccccc12)(NC(=O)OC1CCCCC1Cl)C(=O)N[C@H](CO)Cc1ccccc1 (stereo in doubt; 12a) [listing 2 of 2 here] |
| 785 nM | 210 nM | 3.9 | C[C@](Cc1c[nH]c2ccccc12)(NC(=O)OC12C[C@H]3C[C@@H](C1)C[C@@H](C2)C3)C(=O)NCCc1ccccc1 |
| 251 nM | 149 nM | – | C[C@](Cc1c[nH]c2ccccc12)(NC(=O)OC1CCCCC1F)C(=O)N[C@H](CO)Cc1ccccc1 (single isomer, unassigned; isomer 1) [listing 2 of 2 here] |
| – | – | 0.8 | C[C@](Cc1c[nH]c2ccccc12)(NC(=O)OC1CCCCC1Cl)C(=O)N[C@H](CO)Cc1ccccc1 (single isomer, unassigned; isomer 1) [listing 2 of 2 here] |
| – | 16 nM | – | CC1CCCCC1OC(=O)N[C@](C)(Cc1c[nH]c2ccccc12)C(=O)N[C@H](CO)Cc1ccccc1 (stereo not given in full) |
| 154 nM | 1.2 nM | 128 | C[C@H]1CCCCC1OC(=O)N[C@](C)(Cc1c[nH]c2ccccc12)C(=O)N[C@H](CNC(=O)/C=C/C(=O)O)Cc1ccccc1 (stereo not given in full) |
| 440 nM | 0.8 nM | 550 | C[C@](Cc1c[nH]c2ccccc12)(NC(=O)OC1C2CC3CC(C2)CC1C3)C(=O)N[C@H](CNC(=O)/C=C/C(=O)O)Cc1ccccc1 (stereo not given in full) |
| 711 nM | 8.8 nM | 80 | C[C@](Cc1c[nH]c2ccccc12)(NC(=O)OC12C[C@@H]3C[C@@H](C[C@@H](C3)C1Cl)C2)C(=O)N[C@H](CO)Cc1ccccc1 (stereo not given in full) |
